From ChEMBL document CHEMBL1125601, “Comparative molecular field analysis of some clodronic acid esters” (J Med Chem, 1991)

Experiments:
[1] = Partition coefficient (logP); type: physicochemical; details: octanol/water
Procedure, shortened: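 Shake-flask partition: 200 mg ester dissolved in 4 mL pH 7.4 phosphate buffer or 1-octanol (each saturated with the other), the opposite phase (4 mL) added, shaken 1 h, left overnight, then centrifuged. Both phases were assayed by capillary GC with nitrogen-phosphorus detection.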

[2] = Bioavailability in rat as ratio of unchanged drug excreted in the urine after p.o dosing to that following i.v. administration; type: ADME, organism-based; details: po
Procedure, shortened: (§1)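 Sprague-Dawley male rats given clodronate esters at 100 μmol/kg orally and intravenously, three animals per dose level and route. Unchanged drug was measured by capillary GC with nitrogen-phosphorus detection. F = (cumulative oral urinary amount × iv dose)/(cumulative iv urinary amount × oral dose).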

[3] = species: Mus musculus; experiment: In vitro inhibition of bone resorption tested in mouse calvarial resorption assay by measuring release of 45Ca from labelled bones; type: functional; design: concentration or dose not given beside the values
Procedure, shortened: (§2)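 Mouse calvarial pieces prelabelled with 45Ca, cultured 72 h with PTH (10 nmol/l) plus ester at 100 μmol/l. Calcium release was measured and expressed as percent of control, the control being PTH-stimulated bones without bisphosphonate.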

[4] = species: Mus musculus; experiment: In vitro inhibition of bone resorption tested in mouse calvarial resorption assay by measuring release of 45Ca from labelled bones; expressed as logit inhibition resorption; type: functional; procedure, shortened: as §2
[5] = species: Rattus norvegicus; experiment: Bioavailability of compound was determined from urinary excretion data in rat, expressed as log; type: ADME, organism-based, Urine; details: in vivo; procedure, shortened: as §1
[6] = test system: Rattus norvegicus; experiment: In vivo inhibition of bone resorption tested in rat resorption assay measured at dose of 150 umol/kg after iv administration
[7] = test system: Rattus norvegicus; experiment: In vivo inhibition of bone resorption tested in rat resorption assay measured at dose of 150 umol/kg after iv administration, expressed as log
[8] = species: Mus musculus; experiment: In vitro inhibition of bone resorption tested in mouse calvarial resorption assay by measuring release of 45Ca from labelled bones; expressed as logit inhibition response; type: functional; procedure, shortened: as §2

Row | SMILES | logP ([1]; read-out: logP) | bioavailability [2] | Inhibition [3] | Logit_p(conc) [4] | Logit bioavailability [5] | Delta Ca [6] | Log 1/delta/Ca [7] | logP [1] | Inhibition [4] | Logit_p(conc) [8]
1 | CCOP(=O)(O)C(Cl)(Cl)P(=O)(O)OCC | -3.96 | 34% | 12.3% | 3.15 | 3.71 | 1.05 mM | 2.98 | – | – | –
2 | CCCCCCOP(=O)(O)C(Cl)(Cl)P(=O)(OCCCCCC)OCCCCCC | 4.89 | – | 58% | 4.31 | – | – | – | – | – | –
3 | CC(C)OP(=O)(O)C(Cl)(Cl)P(=O)(O)O | -3.24 | 3.6% | 11.8% | 3.12 | 2.57 | 1.27 mM | 2.9 | – | – | –
4 | CC(C)OP(=O)(OC(C)C)C(Cl)(Cl)P(=O)(O)O | -3.56 | 13.6% | 0.8% | 1.3 | 3.19 | 1.25 mM | 2.9 | – | – | –
5 | CCCCCCOP(=O)(OCCCCCC)C(Cl)(Cl)P(=O)(O)O | -0.15 | 7.6% | 15.1% | 3.25 | 2.91 | 0.93 mM | 3.03 | – | – | –
6 | CCOP(=O)(O)C(Cl)(Cl)P(=O)(O)O | – | 37.9% | – | – | 3.79 | 0.77 mM | 3.11 | -5.44 | 15.4% | 3.26
7 | CCOP(=O)(O)C(Cl)(Cl)P(=O)(OCC)OCC | -2.37 | 7% | 14.7% | 3.23 | 2.88 | 0.7 mM | 3.15 | – | – | –
8 | CCCCCCOP(=O)(O)C(Cl)(Cl)P(=O)(O)O | -2.75 | 17.9% | 21.1% | 3.42 | 3.4 | – | – | – | – | –
9 | CC(C)OP(=O)(O)C(Cl)(Cl)P(=O)(OC(C)C)OC(C)C | -0.95 | 1.9% | 7.4% | 2.9 | 2.28 | 1.51 mM | 2.82 | – | – | –
10 | CC(C)OP(=O)(O)C(Cl)(Cl)P(=O)(O)OC(C)C | -2.96 | 1.9% | 8% | 2.93 | 2.3 | 1.09 mM | 2.96 | – | – | –
11 | CCCCCCOP(=O)(O)C(Cl)(Cl)P(=O)(O)OCCCCCC | -0.64 | 31% | 20.5% | 3.41 | 3.65 | 1.43 mM | 2.84 | – | – | –
12 | CCOP(=O)(OCC)C(Cl)(Cl)P(=O)(OCC)OCC | 1.31 | 5% | 18.8% | 3.36 | 2.72 | 1.52 mM | 2.81 | – | – | –
13 | CC(C)OP(=O)(OC(C)C)C(Cl)(Cl)P(=O)(OC(C)C)OC(C)C | 2.89 | 32.1% | 17.5% | 3.32 | 3.67 | 1.54 mM | 2.81 | – | – | –
